According to ChEMBL document CHEMBL4052600 (J Med Chem, 2017):

Experiments:
[1] = molecular target: Phosphatidylinositol 4,5-bisphosphate 3-kinase catalytic subunit alpha isoform (Homo sapiens, UniProt P42336); experiment: Inhibition of PI3Kalpha (unknown origin) using PIP2 as substrate preincubated for 15 mins followed by substrate addition measured after 60 mins in presence of ATP by HTRF method
Summary of the method: (§1)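 For PI3Kδ, substrate concentration limits measurable potency to about pIC50 9.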

[2] = molecular target: Phosphatidylinositol 4,5-bisphosphate 3-kinase catalytic subunit beta isoform (Homo sapiens, UniProt P42338); experiment: Inhibition of PI3Kbeta (unknown origin) using PIP2 as substrate preincubated for 15 mins followed by substrate addition measured after 60 mins in presence of ATP by HTRF method
[3] = molecular target: Phosphatidylinositol 4,5-bisphosphate 3-kinase catalytic subunit gamma isoform (Homo sapiens, UniProt P48736); experiment: Inhibition of PI3Kgamma (unknown origin) using PIP2 as substrate preincubated for 15 mins followed by substrate addition measured after 60 mins in presence of ATP by HTRF method
[4] = molecular target: T1, Phosphatidylinositol 4,5-bisphosphate 3-kinase catalytic subunit delta isoform (Homo sapiens, UniProt O00329); experiment: Inhibition of PI3Kdelta (unknown origin) using PIP2 as substrate preincubated for 15 mins followed by substrate addition measured after 60 mins in presence of ATP by HTRF method; summary of the method: as §1
T1 sequence (O00329 whole entry): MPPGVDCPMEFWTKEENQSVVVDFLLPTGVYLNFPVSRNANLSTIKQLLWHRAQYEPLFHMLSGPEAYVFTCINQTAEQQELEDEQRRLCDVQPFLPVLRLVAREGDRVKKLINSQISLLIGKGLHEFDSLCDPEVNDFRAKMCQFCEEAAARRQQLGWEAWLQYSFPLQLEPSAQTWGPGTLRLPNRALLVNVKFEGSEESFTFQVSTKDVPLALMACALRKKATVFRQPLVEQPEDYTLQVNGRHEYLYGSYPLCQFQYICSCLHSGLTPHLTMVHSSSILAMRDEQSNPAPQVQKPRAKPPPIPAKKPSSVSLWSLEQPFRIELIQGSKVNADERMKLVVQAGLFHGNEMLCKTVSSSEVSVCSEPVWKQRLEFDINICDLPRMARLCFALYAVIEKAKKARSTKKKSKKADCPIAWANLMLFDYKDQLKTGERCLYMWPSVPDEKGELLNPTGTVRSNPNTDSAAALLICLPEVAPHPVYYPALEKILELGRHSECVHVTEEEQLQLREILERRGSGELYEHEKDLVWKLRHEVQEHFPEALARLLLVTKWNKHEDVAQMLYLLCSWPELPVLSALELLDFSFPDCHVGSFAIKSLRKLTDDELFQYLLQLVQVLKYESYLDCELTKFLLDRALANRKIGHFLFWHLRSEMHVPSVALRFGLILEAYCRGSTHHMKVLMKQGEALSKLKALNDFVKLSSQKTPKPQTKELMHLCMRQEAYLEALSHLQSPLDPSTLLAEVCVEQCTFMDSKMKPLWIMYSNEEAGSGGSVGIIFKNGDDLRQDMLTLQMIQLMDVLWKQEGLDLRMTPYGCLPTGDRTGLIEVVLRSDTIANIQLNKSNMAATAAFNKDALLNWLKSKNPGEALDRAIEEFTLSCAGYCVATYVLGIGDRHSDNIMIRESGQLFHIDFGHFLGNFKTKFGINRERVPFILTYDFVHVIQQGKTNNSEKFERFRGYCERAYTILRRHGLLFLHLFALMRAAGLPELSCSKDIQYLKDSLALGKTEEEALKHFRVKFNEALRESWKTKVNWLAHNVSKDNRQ

[5] = molecular target: C-C chemokine receptor type 5 (Homo sapiens, UniProt P51681); experiment: Antagonist activity at human CCR5 expressed in HEK 293 Glosensor cells assessed as reduction in RANTES-induced intracellular calcium levels preincubated for 30 mins followed by RANTES addition measured at 2 secs time interval for 5 mins by Fluo-4-AM dye based fluorescence assay; assay type: functional, cell-based
C-C chemokine receptor type 5, sequence (P51681 whole entry): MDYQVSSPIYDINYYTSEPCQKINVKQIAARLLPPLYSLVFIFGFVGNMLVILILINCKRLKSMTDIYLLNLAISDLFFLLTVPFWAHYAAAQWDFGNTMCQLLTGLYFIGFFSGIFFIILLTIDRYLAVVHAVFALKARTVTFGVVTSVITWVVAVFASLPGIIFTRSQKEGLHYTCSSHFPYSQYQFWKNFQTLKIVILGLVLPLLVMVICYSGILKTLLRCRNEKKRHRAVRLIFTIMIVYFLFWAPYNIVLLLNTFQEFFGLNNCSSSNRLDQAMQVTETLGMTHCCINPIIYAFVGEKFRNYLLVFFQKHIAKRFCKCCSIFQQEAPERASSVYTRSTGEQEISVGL

Phosphatidylinositol 4,5-bisphosphate 3-kinase catalytic subunit beta isoform, sequence (P42338 whole entry, canonical isoform): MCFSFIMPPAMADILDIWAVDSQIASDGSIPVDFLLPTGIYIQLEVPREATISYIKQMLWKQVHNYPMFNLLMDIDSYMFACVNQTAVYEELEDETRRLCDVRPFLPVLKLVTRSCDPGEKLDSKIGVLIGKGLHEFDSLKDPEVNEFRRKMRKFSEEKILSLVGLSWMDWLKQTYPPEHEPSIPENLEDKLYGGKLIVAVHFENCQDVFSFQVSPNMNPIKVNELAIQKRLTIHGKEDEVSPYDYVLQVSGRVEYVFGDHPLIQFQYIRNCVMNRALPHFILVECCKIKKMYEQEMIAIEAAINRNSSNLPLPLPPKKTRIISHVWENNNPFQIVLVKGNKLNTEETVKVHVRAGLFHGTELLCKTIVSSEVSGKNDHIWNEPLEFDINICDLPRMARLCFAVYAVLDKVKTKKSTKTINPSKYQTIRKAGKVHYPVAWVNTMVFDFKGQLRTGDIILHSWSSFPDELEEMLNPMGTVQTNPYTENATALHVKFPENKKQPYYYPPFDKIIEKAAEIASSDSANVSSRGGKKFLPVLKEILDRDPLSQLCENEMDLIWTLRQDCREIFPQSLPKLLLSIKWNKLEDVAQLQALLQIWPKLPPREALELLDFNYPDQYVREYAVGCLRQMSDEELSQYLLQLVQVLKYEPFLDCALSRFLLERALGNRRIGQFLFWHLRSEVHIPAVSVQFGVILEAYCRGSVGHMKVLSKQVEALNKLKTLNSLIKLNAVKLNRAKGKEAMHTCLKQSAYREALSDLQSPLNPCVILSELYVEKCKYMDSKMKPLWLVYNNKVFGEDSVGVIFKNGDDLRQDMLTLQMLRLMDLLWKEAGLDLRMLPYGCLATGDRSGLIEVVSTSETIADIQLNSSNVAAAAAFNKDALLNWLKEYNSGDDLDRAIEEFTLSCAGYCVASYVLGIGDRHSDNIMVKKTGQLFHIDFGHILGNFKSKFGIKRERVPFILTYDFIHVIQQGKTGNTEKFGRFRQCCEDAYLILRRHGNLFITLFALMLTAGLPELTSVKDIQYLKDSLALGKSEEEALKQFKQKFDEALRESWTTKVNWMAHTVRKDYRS
Phosphatidylinositol 4,5-bisphosphate 3-kinase catalytic subunit gamma isoform, sequence (P48736 whole entry, canonical isoform): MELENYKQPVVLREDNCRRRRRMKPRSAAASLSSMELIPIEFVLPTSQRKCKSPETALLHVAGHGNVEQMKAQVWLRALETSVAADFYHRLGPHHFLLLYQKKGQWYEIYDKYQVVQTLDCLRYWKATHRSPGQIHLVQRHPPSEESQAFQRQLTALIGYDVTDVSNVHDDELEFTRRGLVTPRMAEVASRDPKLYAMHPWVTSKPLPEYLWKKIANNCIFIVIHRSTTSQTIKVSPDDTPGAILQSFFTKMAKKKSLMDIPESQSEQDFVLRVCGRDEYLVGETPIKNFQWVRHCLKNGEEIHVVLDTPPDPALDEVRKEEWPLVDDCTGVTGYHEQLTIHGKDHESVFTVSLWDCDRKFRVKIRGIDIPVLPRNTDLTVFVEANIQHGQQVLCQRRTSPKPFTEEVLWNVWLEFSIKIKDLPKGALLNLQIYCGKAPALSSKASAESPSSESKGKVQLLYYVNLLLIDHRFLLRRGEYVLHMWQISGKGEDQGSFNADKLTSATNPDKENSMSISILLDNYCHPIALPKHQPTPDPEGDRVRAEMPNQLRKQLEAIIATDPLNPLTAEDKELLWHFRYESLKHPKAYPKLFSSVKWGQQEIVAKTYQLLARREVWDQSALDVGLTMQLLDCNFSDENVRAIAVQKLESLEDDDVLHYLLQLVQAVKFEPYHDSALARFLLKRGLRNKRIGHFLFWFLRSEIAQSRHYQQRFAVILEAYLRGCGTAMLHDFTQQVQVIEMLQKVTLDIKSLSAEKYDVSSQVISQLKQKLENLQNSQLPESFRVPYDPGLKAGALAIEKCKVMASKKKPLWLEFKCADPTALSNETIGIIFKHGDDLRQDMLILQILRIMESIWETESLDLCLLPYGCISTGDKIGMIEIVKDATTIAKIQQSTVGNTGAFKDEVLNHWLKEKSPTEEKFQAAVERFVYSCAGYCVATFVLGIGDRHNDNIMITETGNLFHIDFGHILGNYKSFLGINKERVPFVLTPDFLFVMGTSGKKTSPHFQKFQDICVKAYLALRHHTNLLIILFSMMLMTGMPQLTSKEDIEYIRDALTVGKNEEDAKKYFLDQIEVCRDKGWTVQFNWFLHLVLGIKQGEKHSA
Phosphatidylinositol 4,5-bisphosphate 3-kinase catalytic subunit alpha isoform, sequence (P42336 whole entry, canonical isoform): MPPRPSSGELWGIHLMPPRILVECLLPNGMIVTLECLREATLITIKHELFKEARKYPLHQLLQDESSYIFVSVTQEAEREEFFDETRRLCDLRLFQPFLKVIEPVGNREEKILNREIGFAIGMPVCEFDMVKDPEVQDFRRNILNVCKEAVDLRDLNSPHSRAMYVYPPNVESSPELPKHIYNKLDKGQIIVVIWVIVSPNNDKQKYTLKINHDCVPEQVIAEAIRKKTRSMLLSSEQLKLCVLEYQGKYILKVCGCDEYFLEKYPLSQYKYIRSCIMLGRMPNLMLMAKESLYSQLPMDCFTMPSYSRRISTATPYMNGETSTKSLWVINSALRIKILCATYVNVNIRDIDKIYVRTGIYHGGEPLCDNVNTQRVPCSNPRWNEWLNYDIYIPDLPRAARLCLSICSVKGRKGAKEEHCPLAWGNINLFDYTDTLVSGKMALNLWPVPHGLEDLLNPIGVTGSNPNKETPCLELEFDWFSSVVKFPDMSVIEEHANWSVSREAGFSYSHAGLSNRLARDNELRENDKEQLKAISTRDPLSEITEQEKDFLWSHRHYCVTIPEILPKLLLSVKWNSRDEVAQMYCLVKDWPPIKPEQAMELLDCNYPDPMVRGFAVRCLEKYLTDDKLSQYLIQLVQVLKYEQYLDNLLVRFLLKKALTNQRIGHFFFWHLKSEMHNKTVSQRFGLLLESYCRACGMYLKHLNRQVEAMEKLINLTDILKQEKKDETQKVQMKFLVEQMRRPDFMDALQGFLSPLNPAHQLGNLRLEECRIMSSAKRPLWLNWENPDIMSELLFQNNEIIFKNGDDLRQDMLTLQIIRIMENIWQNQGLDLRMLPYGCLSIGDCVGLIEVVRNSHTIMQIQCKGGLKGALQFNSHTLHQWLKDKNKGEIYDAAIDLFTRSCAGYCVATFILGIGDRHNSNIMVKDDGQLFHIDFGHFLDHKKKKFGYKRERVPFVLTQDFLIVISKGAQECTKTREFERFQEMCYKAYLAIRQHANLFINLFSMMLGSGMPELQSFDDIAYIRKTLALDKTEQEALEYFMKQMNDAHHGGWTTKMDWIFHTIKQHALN

| Structure (SMILES) | IC50 [1] [nM] | IC50 [2] [nM] | IC50 [3] [nM] | IC50 [4] [nM] | Kd [5] [nM] |
| --- | --- | --- | --- | --- | --- |
| FC(F)(F)c1nnc2n1[C@H]1CCN(Cc3cc4nc(-c5cccc6[nH]ccc56)nc(N5CCOCC5)c4s3)C[C@@H]1CC2 (relative stereo) | 501 | 158 | 398 | 1.58 | – |
| Oc1cccc(-c2nc(N3CCOCC3)c3sc(CN4CC[C@H]5[C@H](CCc6nnc(C(F)(F)F)n65)C4)cc3n2)c1 (relative stereo) | 63.1 | 50.1 | 158 | 0.631 | – |
| Oc1cccc(-c2nc(N3CCOCC3)c3sc(CN4CCC(n5cnnc5C(F)(F)F)CC4)cc3n2)c1 | 63.1 | 100 | 158 | 2.51 | – |
| Cc1nncn1C1CCN(Cc2cc3nc(-c4cccc5[nH]ncc45)nc(N4CCOCC4)c3s2)CC1 | 316 | 1000 | 1000 | 10 | – |
| FC(F)(F)c1nncn1C1CCN(Cc2cc3nc(-c4cccc5[nH]ccc45)nc(N4CCOCC4)c3s2)CC1 | 3980 | 794 | 3160 | 20 | – |
| Oc1cccc(-c2nc(N3CCOCC3)c3sc(CN4CC[C@H]5[C@@H](CCc6nnc(C(F)(F)F)n65)C4)cc3n2)c1 (relative stereo) | 31.6 | 50.1 | 200 | 1 | – |
| Cc1nnc2n1[C@H]1CCN(Cc3cc4nc(-c5cccc6[nH]ncc56)nc(N5CCOCC5)c4s3)C[C@H]1CC2 (relative stereo) | 1580 | 1260 | 1260 | 3.16 | – |
| Cc1nnc2n1[C@H]1CCN(CC[C@H](NC(=O)C3CCC(F)(F)CC3)c3ccccc3)C[C@H]1CC2 (racemic) | – | – | – | – | 316 |
| Cc1nnc2n1[C@H]1CCN(Cc3cc4nc(-c5cccc(O)c5)nc(N5CCOCC5)c4s3)C[C@@H]1CC2 (relative stereo) | 100 | 126 | 501 | 0.794 | – |
| Cc1nncn1C1CCN(Cc2cc3nc(-c4cccc(O)c4)nc(N4CCOCC4)c3s2)CC1 | 100 | 158 | 200 | 3.98 | – |
| Cc1nncn1C1CCN(Cc2cc3nc(-c4cccc5[nH]ccc45)nc(N4CCOCC4)c3s2)CC1 | 2000 | 398 | – | 3.98 | – |
| Cc1nnc2n1[C@H]1CCN(Cc3cc4nc(-c5cccc6[nH]ncc56)nc(N5CCOCC5)c4s3)C[C@@H]1CC2 (relative stereo) | 158 | 501 | 316 | 3.98 | – |
| Cc1nnc2n1[C@H]1CCN(Cc3cc4nc(-c5cccc6[nH]ccc56)nc(N5CCOCC5)c4s3)C[C@@H]1CC2 (relative stereo) | 2000 | 316 | 794 | 1 | – |
| FC(F)(F)c1nnc2n1[C@H]1CCN(Cc3cc4nc(-c5cccc6[nH]ccc56)nc(N5CCOCC5)c4s3)C[C@H]1CC2 (relative stereo) | 1580 | 100 | 631 | 0.794 | – |
| FC(F)(F)c1nnc2n1[C@H]1CCN(Cc3cc4nc(-c5cccc6[nH]ncc56)nc(N5CCOCC5)c4s3)C[C@@H]1CC2 (relative stereo) | 158 | 631 | 1000 | 7.94 | – |
| FC(F)(F)c1nnc2n1[C@H]1CCN(Cc3cc4nc(-c5cccc6[nH]ncc56)nc(N5CCOCC5)c4s3)C[C@H]1CC2 (relative stereo) | 316 | 398 | 794 | 2.51 | – |
| Cc1nnc2n1[C@H]1CCN(Cc3cc4nc(-c5cccc6[nH]ccc56)nc(N5CCOCC5)c4s3)C[C@H]1CC2 (relative stereo) | 3160 | 316 | 1580 | 0.794 | – |
| FC(F)(F)c1nncn1C1CCN(Cc2cc3nc(-c4cccc5[nH]ncc45)nc(N4CCOCC4)c3s2)CC1 | 316 | 1260 | 794 | 20 | – |
| Cc1nnc2n1[C@@H]1CCN(CC[C@H](NC(=O)C3CCC(F)(F)CC3)c3ccccc3)C[C@@H]1CC2 (relative stereo) | – | – | – | – | 10 |
